This passage reports Activity results from ChEMBL document CHEMBL1268852, “Quercetin prevents unloading-derived disused muscle atrophy by attenuating the induction of ubiquitin ligases in tail-suspension mice” (J Nat Prod, 2010).

Common to all, as to format: functional, organism-based
The subject of test [1] is Mus musculus. Kind of test: Reduction of atrogin-1 mRNA expression in gastrocnemius muscle of C57BL/6 mouse tail suspension model at 2.5 pmol administered in gastrocnemius muscle qd for 10 days by RT-PCR analysis. In a few lines:
(§1)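 Male C57BL/6 mice, 7 weeks old, injected intramuscularly in one gastrocnemius with 2.5 pmol/leg in saline/0.1% propylene glycol every 24 h; vehicle went into the contralateral leg. Tail suspension lasted 10 days and ground mice served as controls. Gastrocnemius taken 6 h after the last dose. mRNA measured by real-time PCR and given as % of the vehicle-ground level; mean ± SE, n=4.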

Test [2] has as its system Mus musculus. Kind of test: Reduction of MuRF-1 mRNA expression in gastrocnemius muscle of C57BL/6 mouse tail suspension model at 2.5 pmol administered in gastrocnemius muscle qd for 10 days by RT-PCR analysis. The essentials: as §1
For test [3], the system named is Mus musculus. Kind of test: […] of lipid peroxidation in gastrocnemius muscle of C57BL/6 mouse tail suspension model assessed as decrease of thiobarbituric acid-reactive substance level at 2.5 pmol administered in gastrocnemius muscle qd for 10 days by RT-PCR analysis. In a few lines: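 Male C57BL/6 mice, 7 weeks old. Compound in 0.9% saline with 0.1% propylene glycol, 2.5 pmol/leg (50 µL) injected into one gastrocnemius and vehicle into the other, given every 24 h. Tail suspension began 24 h after the first dose and lasted 10 days; ground mice served as controls. Muscle taken 6 h after the day-10 dose. TBARS measured by fluorescence ([…]) against a tetraethoxypropane standard; n=4, two-way ANOVA.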

Test [4] concerns Mus musculus. Kind of test: Reduction of gastrocnemius muscle weight loss in C57BL/6 mouse tail suspension model at 2.5 pmol administered in gastrocnemius muscle qd for 10 days relative to whole body weight.

Calls of active or inactive are those of the source. The calls are words filed in the database; no cut-off is given here.

Turning to `O=c1cc(-c2ccccc2)oc2ccccc12`, the result with Mus musculus [1], with Mus musculus [2] and in the test with Mus musculus [3] was inactive.
`CC(=O)N[C@@H](CS)C(=O)O`: the outcome with Mus musculus [4] and with Mus musculus [3] was Active.
With `O=c1c(O)c(-c2ccc(O)c(O)c2)oc2cc(O)cc(O)c12`, the outcome with Mus musculus [4], with Mus musculus [1], with Mus musculus [2] and in the test with Mus musculus [3] was Active.
